Consider 15 molecules from ChEMBL document CHEMBL1123435, “Synthesis of 11H-pyridocarbazoles and derivatives. Comparison of their DNA binding and antitumor activity with those of 6H- and 7H-pyridocarbazoles” (1986).

In one test the test system is Calf thymus DNA. Kind of test: Binding affinity towards calf thymus DNA, at pH 5. The class given is nucleic-acid assay. To be noted: Bos taurus. In outline: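 Affinity for sonicated calf thymus DNA determined by ethidium bromide competition by fluorescence. Four cells were run together: buffer, DNA (1.5 μg/mL), and drug at 3 and 6 μg/mL plus DNA. Ethidium bromide (50 μg/mL of buffer) was added in aliquots, and apparent constants were derived from Scatchard plots of competition. Where a ligand fluoresces strongly when bound, direct fluorometric titration was used instead.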

Test [1] deals with L1210. Kind of test: Inhibitory activity against L1210 cell culture. The class given is functional. The following applies: Mus musculus, read-out: ED50 (the source's name). Summed up: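 L1210 cells in exponential growth (1 × 10⁵/mL) were held for 24 h at 37 °C in RPMI 1640 with 10% fetal calf serum across a range of drug concentrations. Total cells were counted electronically. Duplicate treated cultures were expressed as a percentage of triplicate untreated controls. ED50 came from linear regression of percent residual cells against concentration on a semilog scale.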

Test [2] has as its system L1210. Kind of test: Dose required to inhibit the cloning efficiency to a factor of 0.37 after 24-h exposure to the drug. To be noted: Mus musculus, L1210, 24 h. The class given is functional. In outline:
(§1)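 Exponentially growing L1210 cells (1 × 10⁵/mL) in RPMI 1640 with 10% fetal calf serum were exposed to the drug for 24 h at 37 °C. They were then diluted to 250 and 500 cells/mL and plated in Noble agar. After 14 days at 37 °C in 5% CO2, colonies >0.2 mm were counted, in triplicate per concentration. CE37 (cloning efficiency reduced to 0.37) was read from dose-response curves.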

The test system of test [3] is L1210. Kind of test: Dose required to inhibit the cloning efficiency to a factor of 0.37 after 24-h exposure to the drug in L1210 cell. It is filed as functional. The following applies: Mus musculus, L1210, 24 h. Summed up:
as §1

A value given as a limit tells only on which side of the number the result lay.

Consider `c1cnc2c(c1)ccc1c3ccccc3[nH]c12`, for which the K app in the test on Calf thymus DNA came out at 100000 M⁻¹.

As to `C[n+]1cccc2c3[nH]c4ccccc4c3ccc21.[I-]`, the EC50 in the test on L1210 [1] was above 1 µg/mL. The same molecule had a K app in the test on Calf thymus DNA of 10000 M⁻¹. The same molecule displayed an EC37 with L1210 [2] above 1 µg/mL.

For `COc1ccc2[nH]c3c(ccc4cccnc43)c2c1`, in the test with Calf thymus DNA, the K app stood at 100000 M⁻¹.

As for `COc1ccc2[nH]c3ccc4cc[n+](C)cc4c3c2c1.[I-]`, the EC50 in the test on L1210 [1] turned out to be 0.38 µg/mL. For the same molecule, the K app with Calf thymus DNA was found to be 300000 M⁻¹.

As to `CC(=O)[O-].Cc1c2cc[n+](C)cc2c(C)c2c1[nH]c1ccccc12`, the EC50 with L1210 [1] was 0.544 µg/mL. The molecule also displayed a K app with Calf thymus DNA of 230000 M⁻¹. The EC37 with L1210 [3] turned out to be 0.4 µg/mL.

As for `Cl.Oc1ccc2[nH]c3c(ccc4cccnc43)c2c1`, the EC50 in the test with L1210 [1] is above 1 µg/mL. This molecule gave a K app with Calf thymus DNA of 20000 M⁻¹. In addition, the EC37 with L1210 [2] was above 1 µg/mL.

`COc1ccc2[nH]c3c4cc[n+](C)cc4ccc3c2c1.[I-]`: the EC50 with L1210 [1] is above 1 µg/mL. Also, the K app with Calf thymus DNA came to 25000 M⁻¹. This molecule displayed an EC37 in the test on L1210 [2] above 1 µg/mL.

In the case of `CC(=O)[O-].Cc1c2cc[n+](C)cc2c(C)c2c1[nH]c1ccc(O)cc12` [ELLIPTINIUM ACETATE], in the test with L1210 [1], the EC50 is 0.06 µg/mL. Moreover, the K app in the test on Calf thymus DNA came to 1.3e+06 M⁻¹. This molecule displayed an EC37 in the test on L1210 [2] of 0.013 µg/mL.

`Cc1cc2c3cc(O)ccc3[nH]c2c2c[n+](C)ccc12.[I-]`: in the test on L1210 [1], the EC50 was above 1 µg/mL. This molecule also registered a K app in the test with Calf thymus DNA of 1e+06 M⁻¹. This molecule also showed an EC37 in the test with L1210 [2] above 1 µg/mL.

In the test on Calf thymus DNA, `COc1ccc2[nH]c3c(ccc4c3ccc[n+]4C)c2c1` had a K app of 60000 M⁻¹.

In turn, `COc1ccc2[nH]c3c4c[n+](C)ccc4c(C)cc3c2c1` yielded a K app in the test with Calf thymus DNA of 100000 M⁻¹.

Turning to `C[n+]1cccc2c3[nH]c4ccc(O)cc4c3ccc21.[I-]`, the EC50 in the test on L1210 [1] is above 1 µg/mL. For the same molecule, the K app with Calf thymus DNA was 100000 M⁻¹. In the test with L1210 [2], the EC37 is above 1 µg/mL.

`C[n+]1ccc2c(ccc3c4ccccc4[nH]c23)c1.[I-]`: the EC50 in the test on L1210 [1] was above 1 µg/mL. In the test with Calf thymus DNA, this molecule had a K app of 20000 M⁻¹. Also, in the test on L1210 [2], the EC37 was above 1 µg/mL.

On to `Cc1cc2c3ccccc3[nH]c2c2c[n+](C)ccc12.[I-]`, for which the EC50 in the test with L1210 [1] was above 1 µg/mL. Besides, the K app with Calf thymus DNA is 100000 M⁻¹. The EC37 in the test with L1210 [2] is above 1 µg/mL.

On to `C[n+]1ccc2ccc3[nH]c4ccc(O)cc4c3c2c1.[I-]`, for which the EC50 with L1210 [1] turned out to be 0.12 µg/mL. Moreover, the K app in the test with Calf thymus DNA was 180000 M⁻¹.
